Data on six molecules can be found in article PMC6397674 (Clinical cancer research : an official journal of the …, 2018).

A value given as a limit tells only on which side of the number the result lay.

Data set [1] deals with mitogen-activated normal T-lymphocytes. As to the kind of experiment: Viability of mitogen-activated normal T-lymphocytes. The data set is classed as cell-based.
The test system of data set [2] is ZEB2-positive ETP-ALL cell lines such as Loucy and PEER. Description: Efficacy in relation to ZEB2 expression in T-ALL and ETP-ALL cell lines. The data set is classed as cell-based, human.
Data set [3] in a line: Pharmacokinetic study, plasma and brain concentrations by LC-MS/MS. The format is in vivo, NOD/SCID mice. Conditions: for Brain/Plasma ratio / AUC / Brain concentration at 0.5 h / Plasma concentration at 0.5 h / T1/2 / nAUC (dose-normalized AUC): NOD.CB17-PrkdcSCID/J mice, single intraperitoneal injection, 50 mg/kg, n = 3; for Brain/Plasma ratio: 0.5 h.
The conditions of data set [4]: for changes in complete blood count, liver and kidney functions, histopathological examination of some organs: NOD/SCID mice treated with up to 150 mg/kg.
The subject of data set [5] is MOLT4 cells. As to the kind of experiment: Isobologram / combination index analysis with anti-leukemic drugs. The format is cell-based, human. Conditions: 72 hours. The method in brief: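 MOLT4 cells exposed to each of several anti-leukemia drugs, without or with the test compound, for 72 h to generate dose-response curves for each combination. Combination index calculated by the Chou–Talalay method; CI <1.0 taken as synergism. Mean ± S.D. from three independent experiments.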

For another data set, the system named is Jurkat cells. As to the kind of experiment: Systemic T-ALL, tail-vein injection of luciferase-expressing Jurkat cells. The format is in vivo, NOD/SCID mice. To be noted: S2157 50 mg/kg, OG-L002 12.5 mg/kg (its MTD), twice a week for 3 weeks.
A further data set relates to T-ALL cells. Description: Subcutaneous T-ALL xenograft. The format is in vivo, NOD/SCID mice. To be noted: for side effects / size of subcutaneous tumors: intraperitoneal injection at 50 mg/kg, 3 times a week.
For another data set, the system named is primary T-ALL cells. Description: Combination with anti-leukemic drugs in primary T-ALL cells. The format is cell-based, human.
Data set [6] concerns CD34-positive normal hematopoietic progenitor cells. Description: Viability of CD34-positive normal bone marrow progenitor cells. The data set is classed as cell-based. To be noted: 72 hours, with stem cell factor and thrombopoietin. The method in brief:
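Purchased CD34-positive normal bone marrow progenitor cells were cultured with stem cell factor and thrombopoietin, without or with various concentrations of test compound, for 72 hours. Jurkat cells were treated in parallel as a control. Viability was measured by MTT reduction as a percentage of untreated controls. Values are mean ± S.D. of three independent experiments, compared by one-way ANOVA with Bonferroni post-hoc test.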

For data set [7], the system named is MOLT4 cells. The format is in vivo, NOD/SCID mice. To be noted: for effect on CNS leukemia: murine xenotransplant model, histopathological examination / imaging.
A further data set deals with T-ALL cell lines. The data set is classed as cell-based, human. To be noted: read-out: IC50 values, 72 hours of culture. The method in brief: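 Human T-ALL cell lines (CEM, Jurkat, MOLT4, Loucy, PEER) were cultured with a range of test compound concentrations for 72 hours. IC50 was calculated from the dose-response curves. Values are means ± S.D. of three independent experiments, compared by one-way ANOVA with Tukey's multiple comparison test.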

Data set [8] has as its system murine genetically engineered T-ALL and human T-ALL cell lines such as MOLT4, Jurkat, HPB-ALL and KARPAS45. Conditions: cited from earlier work.
A further data set has as its system T-ALL. Conditions: read-out: IC50 values; cited from earlier work.
Where [9] appears, read: single intraperitoneal injection at 50 mg/kg, NOD/SCID and ICR mice.

Turning to `CN1CCN(C(=O)CN[C@@H]2C[C@H]2c2cc(F)cc(F)c2OCc2ccccc2)CC1.Cl` [S2157], the “viability of mitogen-activated normal T-lymphocytes” value in [1] is “modestly inhibited”. Further, the “efficacy in ZEB2-positive ETP-ALL cell lines” value in data set [2] was “relatively ineffective”. For the same molecule, in [3], the Brain/Plasma ratio was 13.0 ± 6.26, the AUC (commonly concentration integrated over time) was determined as 5.75 ± 3.67 µM·h, the “Brain concentration at 0.5 h” value was 64.0 ± 3.46 µmol/kg and the “Plasma concentration at 0.5 h” value is 5.71 ± 2.47 µM. In [3], the T1/2 was 0.88 ± 0.04 h and the “nAUC (dose-normalized AUC)” value amounted to 0.11 ± 0.07 µM·h. Besides, in data set [3] (setting [9]), the “brain/plasma concentration ratio relative to S2116” value is reported as above 75 fold and the “maximal brain concentration relative to S2116” value is recorded as “approximately 50 fold”. Besides, in data set [4], the “changes in complete blood count, liver and kidney functions, histopathological examination of some organs” value was “no obvious changes were observed”. In addition, in the data set on MOLT4 cells [5], the “combined effect with 4-hydroxycyclophosphamide (4-OHCY)” value is “additive”, the “combined effect with L-asparaginase” value is listed as “synergistic”, the “combined effect with bortezomib” value was “additive” and the “combined effect with dexamethasone” value is on record as “synergistic”. For the same molecule, the “anti-leukemic activity in Jurkat-transplanted mice” value with Jurkat cells was “therapeutic benefit of S2157 including the eradication of CNS disease”. Further, in the data set with T-ALL cells, the side effects entry was “negligible side effects, such as moderate leukocytosis and thrombocytopenia without bleeding tendency”; the “size of subcutaneous tumors” value is recorded as “less than 20 % of that in the untreated control”. Further, in the data set on primary T-ALL cells, the “combined effect with L-asparaginase” value is recorded as “synergy” and the “combined effect with dexamethasone” value is recorded as “synergy”. In addition, the “viability of CD34-positive normal hematopoietic progenitor cells” value in [6] is listed as “did not affect the viability”. Also, the “hazard ratio against untreated mice, single agent” value in the data set on MOLT4 cells [7] (50 mg/kg ip twice a week, log-rank test, P = 0.0246) stood at 0.2371. In the data set on MOLT4 cells [7] (S2157 50 mg/kg ip twice a week plus dexamethasone 10 mg/kg ip 5 times a week), the “hazard ratio against untreated control, combination with dexamethasone” value is on record as 0.1787. In addition, in the data set on MOLT4 cells [7] (murine xenografts), the neurotoxicity result is “without detectable neurotoxicity”. In the data set on MOLT4 cells [7], the “effect on CNS leukemia” value is given as “CNS leukemia nearly disappeared”. In the data set on MOLT4 cells [7] (twice-per-week injection at either 30 mg/kg or 50 mg/kg), the “growth of MOLT4 cells (bioluminescence)” value is listed as “almost completely suppressed the growth of MOLT4 cells in most but not all mice”.
Turning to `Cl.N[C@H]1CCN(C(=O)CN[C@@H]2C[C@H]2c2cc(F)cc(F)c2OCc2ccccc2)C1` [S2116], the “viability of mitogen-activated normal T-lymphocytes” value in data set [1] is “modestly inhibited”. Also, the “efficacy in ZEB2-positive ETP-ALL cell lines” value in data set [2] was “relatively ineffective”. For the same molecule, in data set [3], the Brain/Plasma ratio amounted to 0.17 ± 0.03, the area under the curve (AUC) turned out to be 41.78 ± 8.66 µM·h, the “Brain concentration at 0.5 h” value was determined as 1.35 ± 0.39 µmol/kg and the “Plasma concentration at 0.5 h” value is 8.17 ± 2.80 µM. In addition, in [3], the T1/2 is 10.88 ± 2.97 h and the “nAUC (dose-normalized AUC)” value was 0.84 ± 0.17 µM·h. Further, in data set [4], the “changes in complete blood count, liver and kidney functions, histopathological examination of some organs” value is on record as “no obvious changes were observed”. In addition, in the data set with MOLT4 cells [5], the “combined effect with L-asparaginase” value was “synergistic”, the “combined effect with cytosine arabinoside” value was “additive” and the “combined effect with dexamethasone” value was “additive”. Also, in the data set on T-ALL cells (MOLT4-inoculated NOD/SCID mice), the “overall survival of MOLT4-inoculated mice” value is “significantly prolonged”. For the same molecule, in the data set with T-ALL cells, the side effects entry is “negligible side effects, such as moderate leukocytosis and thrombocytopenia without bleeding tendency”; the “size of subcutaneous tumors” value is “less than 20 % of that in the untreated control”. The “viability of CD34-positive normal hematopoietic progenitor cells” value in [6] was “did not affect the viability”. In addition, the “effect on CNS leukemia” value in the data set on MOLT4 cells [7] is on record as “failed to eradicate CNS disease”.
Consider `N[C@@H]1C[C@H]1c1cc(F)cc(F)c1OCc1ccccc1` [S2101], for which the concentration for half-maximal inhibition (IC50) (in general, the concentration needed to halve the response being measured) in the data set on T-ALL cell lines is at least 20 µM.
On to `O=C(O)c1ccc(CN2CCC(CN[C@@H]3C[C@H]3c3ccccc3)CC2)cc1` [GSK2879552], for which, in data set [8], the pro-apoptotic activity result is “failed to show pro-apoptotic activity”.
On to `N[C@H]1C[C@@H]1c1ccc(-c2cccc(O)c2)cc1` [OG-L002, reference compound], for which the “maximum tolerated dose (MTD)” value in data set [4] (NOD/SCID mice, intraperitoneal injection) was 12.5 mg/kg. In data set [4] (NOD/SCID mice, intraperitoneal injection, unknown causes), the “dose after which recipients died immediately” value is at least 25 mg/kg. The “anti-leukemic activity in Jurkat-transplanted mice” value in the data set on Jurkat cells was “failed to show anti-leukemic activity”. Besides, the IC50 with T-ALL cell lines is at least 20 µM.
`Cn1cc(C(=O)Nc2ccc([C@@H]3C[C@H]3NCC3CC3)cc2)cn1` [T-3775440]: the IC50 in the data set on T-ALL is above 10 µM.
